A selection: hits, their analogues and other compounds. The true share with any hit is near 4.2%.
KCC2 mod: modulates chloride dependent transport by human KCC2. Q9H2X9. KCC2 cells, thallium flux FluoZin-2 fluorescence. B-score of Tl+ flux slope (higher = more flux/activation; lower = inhibition) at 10 µM. 2.2% of 190,000 active. AID 1456;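 active means thallium flux slope and its plate-corrected score both differing from the plate sample mean at a set confidence after two filtering rounds, in either direction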;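 further: slope of fluorescence scaled to starting intensity during 10 to 20 s after thallium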
Target sequence (Q9H2X9 whole entry, looked up): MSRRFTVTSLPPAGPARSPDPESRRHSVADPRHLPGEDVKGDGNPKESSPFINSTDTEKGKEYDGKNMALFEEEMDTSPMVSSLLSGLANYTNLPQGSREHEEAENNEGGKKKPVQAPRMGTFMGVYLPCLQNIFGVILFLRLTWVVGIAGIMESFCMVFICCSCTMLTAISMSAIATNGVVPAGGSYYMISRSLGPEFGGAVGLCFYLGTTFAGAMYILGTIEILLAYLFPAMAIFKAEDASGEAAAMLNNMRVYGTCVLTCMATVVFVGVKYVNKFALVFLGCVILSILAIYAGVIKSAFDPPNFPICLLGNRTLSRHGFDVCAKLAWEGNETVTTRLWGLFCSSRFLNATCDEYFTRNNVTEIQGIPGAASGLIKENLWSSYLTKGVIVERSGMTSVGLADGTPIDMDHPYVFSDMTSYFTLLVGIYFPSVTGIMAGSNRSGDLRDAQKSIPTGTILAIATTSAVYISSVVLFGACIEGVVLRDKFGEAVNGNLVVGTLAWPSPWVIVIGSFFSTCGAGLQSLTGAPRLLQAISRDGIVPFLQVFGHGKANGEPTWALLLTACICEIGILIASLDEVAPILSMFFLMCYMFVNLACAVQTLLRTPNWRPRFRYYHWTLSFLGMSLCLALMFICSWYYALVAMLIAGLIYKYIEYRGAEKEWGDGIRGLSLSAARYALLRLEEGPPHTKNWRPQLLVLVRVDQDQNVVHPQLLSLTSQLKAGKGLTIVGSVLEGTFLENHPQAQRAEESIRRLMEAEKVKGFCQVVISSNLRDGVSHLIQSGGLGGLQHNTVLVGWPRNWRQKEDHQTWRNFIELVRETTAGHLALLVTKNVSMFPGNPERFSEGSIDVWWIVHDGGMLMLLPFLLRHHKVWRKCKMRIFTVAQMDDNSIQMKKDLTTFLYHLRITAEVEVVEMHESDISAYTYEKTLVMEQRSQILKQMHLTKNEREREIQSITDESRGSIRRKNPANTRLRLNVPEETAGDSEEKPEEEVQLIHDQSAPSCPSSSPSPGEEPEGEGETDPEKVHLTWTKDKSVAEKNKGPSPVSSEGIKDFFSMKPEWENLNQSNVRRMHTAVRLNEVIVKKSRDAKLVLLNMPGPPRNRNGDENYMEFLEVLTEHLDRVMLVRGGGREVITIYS
SKKanGAS inh: blocks kanamycin growth of S. pyogenes SKKanGAS strain | BacTiter-Glo, 6 h | inhibition, % at 7.5 µM | 1.3% of 300,000 active;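 active means mean replicate score, as percent of positive control median, at least 50; inconclusive means mean below 50 but one replicate at or above 50; inactive means mean and every replicate below 50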;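 further: strain carries kanamycin resistance gene driven by streptokinase promoter and grows in 40 µg/ml kanamycin; loss of luminescence reflects streptokinase promoter inhibition or plain growth inhibition; 0% = median of DMSO wells and 100% = positive control at its reference dose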
Rad51 HR inh: blocks human Rad51 in homologous recombination; hRad51 DNA strand exchange, fluorescence dequenching; Q06609; 0.085% of 200,000 active; inhibition, % at 10 µM;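 active means inhibition above 40% at the single screening dose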;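 further: 0% = DMSO control wells and 100% = blanks with heterologous ssDNA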
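System: hRad51 filaments on single-stranded DNA; reagent: Fluorescein- and BHQ1-tagged 47-mer duplex; compound dosing: one concentration, 10 µM final; timing: filaments 15 min 37 °C, then compound 30 min; measured by: fluorescein emission 520 nm, excitation 485 nm; benchmarks: per-plate controls and blanks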
Autophagy HCS: modulators of autophagy. MEF GFP-LC3 puncta imaging; test concentration mostly 10 µM. calls only at 10 µM (by protocol). 0.98% of 190,000 active;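 active means percentage of spot-positive cells more than 3 SD above its plate mean, without a fluorescence outlier flag or 80% toxicity; inconclusive means no clear call, values can overlap the other calls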;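 further: spot-positive cell cutoff set from DMSO-treated cells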
WT yeast gro inh: growth inhibition of WT yeast, mitochondrial fusion screen | inhibition, % at 10 µM | 2.1% of 190,000 active | mitochondrial fusion phenotypic screen, WT strain | AID 1362; in the data active means inhibition above about 58%; tested in S. cerevisiae
Insulin prom up: MIN6 insulin promoter up-regulation. MIN6 insulin promoter-GFP reporter, high-content imaging; stronger effect = higher value. z-score at 5 µM. 0.3% of 190,000 active. AID 1625;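 active means z-score above 3 at 5 µM with at least 500 cells counted in the well; inconclusive means wells under 500 cells, flagged as cytotoxic or low count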
KCC2 secondary: confirmation of human KCC2 transport modulators. shares compounds with KCC2 mod. HEK293-KCC2, thallium flux, FluoZin2 fluorescence; stronger effect = higher value. normalised thallium flux (F/F0 slope) at 10 µM. 15% of 3,700 active. AID 1713;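 active means thallium flux slope above the same plate's solvent-only control mean plus 3 SD; inconclusive means the two replicate wells disagree; inactive means no significant difference from solvent-only control wells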
KCC2 bumet counter: bumetanide-insensitive thallium flux in KCC2 cells with ouabain, counter-screen; shares compounds with KCC2 mod; HEK293-KCC2 + bumetanide/ouabain, thallium flux FluoZin2; stronger effect = higher value; normalized thallium flux at 10 µM; 49% of 3,700 active; AID 1714;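 active means thallium entry rate above the same plate's blocked-transporter control wells by more than 3 SD; inconclusive means the two repeat wells disagree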;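 further: raw slope of fluorescence over initial fluorescence between 10 and 20 s after thallium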
KCC2 sec2: KCC2 (human) modulation, second secondary assay; 23% of 3,700 active; shares compounds with KCC2 mod; normalized thallium flux at 10 µM; HEK293-KCC2, thallium flux FluoZin2 fluorescence; actives lie on both sides; F/F0 rise rate, 10–20 s post-thallium;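 active means thallium flux slope more than 3 SD above or below the plate's solvent-only control mean, mostly below; inconclusive means the two repeat wells disagreed; inactive means no significant shift from solvent-only controls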;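 further: raw slope with 0.1% DMSO as baseline and bumetanide as block control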
HEK counter1: counter-screen for KCC2 modulators: effect in parental HEK293 cells; shares compounds with KCC2 mod; thallium flux FluoZin2, ouabain; baseline-ratio fluorescence slope, 10–20 s after thallium; thallium flux rate (normalised fluorescence) at 10 µM; 46% of 3,700 active; AID 1716;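 active means thallium flux rate significantly above the same plate's solvent-only control wells, beyond their mean plus 3 SD; inconclusive means the two replicate wells gave conflicting results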
KCC2 ouabain: confirmation of human KCC2 modulators with ouabain. 48% of 3,700 active. raw Tl+ flux slope (below DMSO = inhibition, above = activation) at 10 µM. AID 1717. shares compounds with KCC2 mod. HEK293-KCC2, thallium flux FluoZin2 fluorescence; bidirectional: low = inhibitor, high = activator;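 active means thallium flux slope beyond 3 SD from same-plate DMSO control mean in most replicates, usually higher, sometimes lower; inconclusive means repeat tests gave conflicting results; inactive means no significant difference from controls in most replicates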;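 further: slope of initial-normalized fluorescence between seconds 10 and 20 after thallium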
HEK293 Tl flux2: counter-screen for KCC2 modulators: effect in parental HEK293 cells | shares compounds with KCC2 mod | thallium flux FluoZin-2 fluorescence slope | thallium flux slope at 10 µM | 33% of 3,700 active;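 active means thallium flux slope above the same plate's solvent-control mean plus 3 SD in both duplicate wells; inconclusive means duplicate wells that disagreed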;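 further: run without ouabain in cells lacking the KCC2 cotransporter; slope of fluorescence scaled to its starting value between 10 and 20 s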
Starred values were filed as active, the others as inactive; i = inactive; ? = inconclusive; . = no result shown.

SMILES	KCC2 mod	SKKanGAS inh	Rad51 HR inh	Autophagy HCS	WT yeast gro inh	Insulin prom up	KCC2 secondary	KCC2 bumet counter	KCC2 sec2	HEK counter1	KCC2 ouabain	HEK293 Tl flux2
NC(=S)Nc1nc2ccccc2s1	102*	-1	-23	i	23	-1.2	0.041*	0.087*	0.051*	0.057*	0.056*	0.061*
CN1CCN(C(=S)NC(=O)c2ccc(-c3ccccc3)cc2)CC1	27*	20	18	i	10	-0.06	0.03*	0.065*	?	0.034*	0.036*	0.038*
CC(C)(C)NC(=O)C(=O)NNC(=O)c1ccccc1	3.7*	0	.	i	3	.	0.019*	0.034*	0.035	0.017*	0.029	0.012*
O=C(NC(=S)Nc1ccc2c(c1)OCCO2)c1cccc2ccccc12	11*	33	.	i	29	0.25	?	0.086*	0.035	0.035*	0.057*	0.016*
Cc1c(Cl)cccc1-n1c(SCC(=O)NCc2cccs2)nnc1-c1ccncc1	-1.2	4	-4	i	20	-1.8	0.0099	0.0057	0.036	0.0097*	0.02	0.011
CCOc1ccc(C(Nc2cccnc2)c2cc(Cl)c3cccnc3c2O)cc1 (centres undefined)	5*	.	-1	i	-9	0.41	0.0089	0.014*	0.034	0.018*	?	0.01
O=C(Nc1nc2ccc(S(=O)(=O)N3CCCCC3)cc2s1)c1cccnc1	.	6	-6	i	0	.	.	.	.	.	.	.
COc1ccc(CCC(=O)NCCS(=O)(=O)N2CCN(c3ccc(OC)cc3)CC2)cc1	.	0	.	.	.	.	.	.	.	.	.	.
C=CCOc1c(Br)cc(/C=N/Nc2ccc(C(=O)O)cc2)cc1OCC	-5.7*	26	-5	i	63*	0.13	0.0059	0.0058*	0.028	0.0079	0.017	0.01
CC(=O)c1c(C)[nH]c(C(=O)Nc2nc(C)cs2)c1C	0.02	-2	-7	i	-2	-0.58	.	.	.	.	.	.
O=C(NC(=S)Nc1nc2ccc(F)cc2s1)c1ccco1	41*	-3	11	i	3	0.4	?	0.13*	0.097*	0.092*	0.11*	0.089*
Cc1ccc(C(=O)NCC(=O)OC(C)C(=O)Nc2ccc(N3CCOCC3)cc2)s1 (centres undefined)	0.91	0	-16	.	.	-0.75	.	.	.	.	.	.
NC(=O)/C(=N\OC(=O)c1ccco1)c1nc(-c2ccc(Br)cc2)cs1	3.7*	-4	.	i	3	-0.01	0.0075	0.013*	0.025*	0.011*	0.018	0.0087
CCOc1ncccc1C(=O)N1CCN(Cc2ccc3c(c2)OCO3)CC1	4.8*	0	-1	i	-15	.	0.016	0.0042	0.028	0.0077	0.018	0.0093
CCN1CCN(C(=O)CN(c2cc(OC)ccc2OC)S(C)(=O)=O)CC1	0.74	-12	4	i	-13	0.61	.	.	.	.	.	.
CC(C)S(=O)(=O)c1cnc(N2CCOCC2)nc1N	-0.39	1	8	.	.	-0.45	.	.	.	.	.	.
CCOC(=O)C1=NN(C(=O)c2ccco2)C2(CC2)C1	-0.24	-5	1	i	13	0.08	.	.	.	.	.	.
CC1=NN(C(N)=S)C(=O)C1N=Nc1ccccc1 (centres undefined)	5.2*	0	-2	i	70*	-1.2	0.006	0.024*	0.029	?	?	0.012
COC(=O)/C=C1\C(=O)N(c2nc3ccc(OC)cc3s2)C(=S)N1c1ccc(F)cc1	.	-9	.	i	9	0.58	.	.	.	.	.	.
Oc1c(Cl)cc(Cl)c2cccnc12	88*	87*	7	i	55	.	0.019*	0.12*	0.047*	0.098*	0.096*	0.032*
CCOC(=O)c1sc(NNC(=O)c2ccc(F)cc2)nc1C	11*	22	.	.	.	-0.37	0.015*	0.024*	0.038	?	0.03*	?
Nc1ccc(S(=O)C(F)(F)F)cc1 (centres undefined)	0.74	-7	6	i	3	-0.46	.	.	.	.	.	.
COc1ccc(-n2c(C)cc(C(=O)CSc3nnc(-c4ccoc4C)n3C)c2C)cc1	.	-2	-7	i	9	-1.1	0.0072	0.0064	0.033	?	0.02	0.01
Cc1ccc(-c2cc(N)n3nc(-c4ccc(C)cc4)cc3n2)cc1	0.58	12	.	i	-1	0.12	.	.	.	.	.	.
CCCc1nnc(NC(=O)CCC(=O)NCc2ccc(OC)cc2)s1	0.47	8	.	.	.	0.74	.	.	.	.	.	.
O=C1CCCCc2sc(Br)c([N+](=O)[O-])c2N1	-0.85	4	.	.	.	?	.	.	.	.	.	.
